For orientation: IC50 means the concentration that inhibits the measured activity by half. Lower therefore signals higher potency. What is called inhibition is the change of the read-out against control, counted positive when it falls. A lower inhibition goes with little suppression. As usually defined, the EC50 is the concentration that produces a half-maximal response. The low end stands for a more potent agent, the high end for a less potent agent.

Bounds are passed on as bounds.

We go through eleven molecules from ChEMBL document CHEMBL1127856, “Synthesis and structure-activity studies on acidic amino acids and related diacids as NMDA receptor ligands” (J Med Chem, 1994).

The first assay addresses T1, Glutamate receptor ionotropic, AMPA (Rattus norvegicus, UniProt P19490+P19491+P19492+P19493). Nature of the assay: Tested in vitro for the concentration required to inhibit [3H]AMPA radioligand at AMPA receptor sites in rat cortical membranes. In kind it is cell membranes.
Details: not given
The molecule `NC(Cc1c(O)noc1CBr)C(=O)O` (configuration not stated) displayed a concentration for half-maximal inhibition (IC50) of 0.03 µM.

Another assay concerns the target T1, Glutamate receptor ionotropic, AMPA. Nature of the assay: Tested in vitro for the concentration required to inhibit [3H]AMPA radioligand at EAA receptor sites in rat cortical membranes. In kind it is cell membranes.
Details: not given
The procedure, abridged:
(§1)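 Radioligand displacement ([3H]AMPA or [3H]CPP) in rat cortical membranes prepared by the Ransom and Stec method.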
As to `CC(C)(C)c1onc(O)c1C(N)C(=O)O` (configuration not stated), the half-inhibitory concentration (IC50) was over 100 µM.
Regarding `NC1(C(=O)O)CCCCc2onc(O)c21` (configuration not stated), the half-maximal inhibitory concentration (IC50) is over 100 µM.
Regarding `NC(Cc1c(O)noc1CO)C(=O)O` (configuration not stated), the IC50 came to 0.4 µM.
In turn, `CNC(C(=O)O)c1c(C)o[nH]c1=O` (configuration not stated) showed a half-maximal inhibitory concentration (IC50) of over 100 µM.
Still for that read-out and setting: with `Cc1o[nH]c(=O)c1C(N)C(=O)O` (configuration not stated) the figure was over 100 µM; with `O=C(O)c1cccnc1C(=O)O` [QUINOLINIC ACID], over 100 µM; with `CSC(C(=O)O)c1c(O)noc1C` (configuration not stated), over 100 µM.
Turning to `NC(C(=O)O)c1c(O)noc1CO` (configuration not stated), the IC50 is over 100 µM.
`COC(C(=O)O)c1c(O)noc1C` (configuration not stated): the IC50 is over 100 µM.

In a further assay the target is Glutamate receptor ionotropic, AMPA (Rattus norvegicus) (UniProt P19491+P19492+P19493+P19490). Nature of the assay: Inhibition of [3H]AMPA radioligand at EAA receptor sites in rat cortical membranes at 100 uM concentration. In kind it is cell membranes. The conditions noted are these: Membrane. The procedure, abridged: as §1
In turn, `CC(C)(C)c1onc(O)c1C(N)C(=O)O` (configuration not stated) returned an inhibition of 8%.

A further assay deals with Glutamate receptor ionotropic, NMDA 2C (Rattus norvegicus) (UniProt Q00961). Put plainly: pKa was determined. The format is functional.
Glutamate receptor ionotropic, NMDA 2C (Rattus norvegicus), sequence (Q00961 20-1237 limits assumed): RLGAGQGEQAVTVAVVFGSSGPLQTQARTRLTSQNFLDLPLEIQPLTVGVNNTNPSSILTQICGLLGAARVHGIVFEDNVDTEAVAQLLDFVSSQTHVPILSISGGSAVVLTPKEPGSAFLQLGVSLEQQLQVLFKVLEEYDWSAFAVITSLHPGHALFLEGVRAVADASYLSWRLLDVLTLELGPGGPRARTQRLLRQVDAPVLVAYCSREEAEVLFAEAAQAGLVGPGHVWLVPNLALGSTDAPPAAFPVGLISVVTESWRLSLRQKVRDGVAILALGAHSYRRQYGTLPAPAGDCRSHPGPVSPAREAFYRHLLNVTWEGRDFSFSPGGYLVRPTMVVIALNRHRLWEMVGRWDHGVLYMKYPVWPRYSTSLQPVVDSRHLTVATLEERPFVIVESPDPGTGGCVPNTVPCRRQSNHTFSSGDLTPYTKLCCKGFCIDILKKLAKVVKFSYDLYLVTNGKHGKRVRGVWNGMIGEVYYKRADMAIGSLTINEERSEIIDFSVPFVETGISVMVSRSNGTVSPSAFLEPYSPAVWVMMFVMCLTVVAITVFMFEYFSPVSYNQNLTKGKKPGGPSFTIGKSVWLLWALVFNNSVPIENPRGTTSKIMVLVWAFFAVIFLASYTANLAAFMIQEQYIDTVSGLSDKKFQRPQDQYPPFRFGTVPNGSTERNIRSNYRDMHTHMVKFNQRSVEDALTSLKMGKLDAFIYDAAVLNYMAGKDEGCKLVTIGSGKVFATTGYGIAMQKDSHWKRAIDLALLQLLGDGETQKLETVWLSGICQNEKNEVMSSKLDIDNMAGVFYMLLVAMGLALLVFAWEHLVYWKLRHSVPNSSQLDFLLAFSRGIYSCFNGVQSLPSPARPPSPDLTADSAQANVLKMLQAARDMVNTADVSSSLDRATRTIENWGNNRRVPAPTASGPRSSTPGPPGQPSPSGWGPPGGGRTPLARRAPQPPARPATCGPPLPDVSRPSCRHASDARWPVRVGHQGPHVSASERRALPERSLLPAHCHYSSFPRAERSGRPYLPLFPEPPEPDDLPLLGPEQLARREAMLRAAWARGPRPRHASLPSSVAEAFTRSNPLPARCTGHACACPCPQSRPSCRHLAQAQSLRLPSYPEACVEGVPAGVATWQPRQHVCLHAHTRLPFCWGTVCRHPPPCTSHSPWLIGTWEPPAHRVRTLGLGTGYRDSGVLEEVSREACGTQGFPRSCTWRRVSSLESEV
Details: not given
`O=C(O)c1cccnc1C(=O)O` [QUINOLINIC ACID] had a pKa of under 2.

A further assay concerns the target Glutamate NMDA receptor (Rattus norvegicus) (UniProt P35439+Q00959+Q00960+Q00961+Q62645+Q8VHN2+Q9R1M7). Nature of the assay: Inhibition of [3H]CPP radioligand at EAA receptor sites in rat cortical membranes at 100 uM concentration. The format is cell membranes. The following applies: Membrane. In short, it runs like this:
as §1
Regarding `CC(C)(C)c1onc(O)c1C(N)C(=O)O` (configuration not stated), the inhibition is 25%.

For the next assay, the target named is Glutamate NMDA receptor. Nature of the assay: Tested in vitro for the concentration required to inhibit [3H]CPP radioligand at EAA receptor sites in rat cortical membranes.
Details: not given
In kind it is cell membranes. In short, it runs like this:
as §1
For the molecule `CC(C)(C)c1onc(O)c1C(N)C(=O)O` (configuration not stated), the IC50 is over 100 µM.
Same read-out and setting: with `NC1(C(=O)O)CCCCc2onc(O)c21` (configuration not stated) the figure was over 100 µM; with `NC(Cc1c(O)noc1CO)C(=O)O` (configuration not stated), over 100 µM.
With `CNC(C(=O)O)c1c(C)o[nH]c1=O` (configuration not stated), the IC50 was 18.3 µM.
With `O=C(O)c1cccnc1C(=O)O` [QUINOLINIC ACID], the IC50 was over 100 µM.
For `CSC(C(=O)O)c1c(O)noc1C` (configuration not stated), the IC50 was over 100 µM.
Molecule `CC(C)(C)c1onc(O)c1CC(N)C(=O)O` (configuration not stated) showed an IC50 of over 100 µM.
On the same count and under the same terms, with `COC(C(=O)O)c1c(O)noc1C` (configuration not stated) the figure was over 100 µM.

A further assay is filed under the species Rattus norvegicus. Put plainly: Effective concentration in vitro as electropharmacological activity in the rat cortical wedge preparation; antagonist. In kind it is functional.
Details: not given
In short, it runs like this: (§2)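 Rat brain wedges (500 μm) containing cerebral cortex and corpus callosum, separated by a grease gap. The cortex side is perfused with Mg2+-free oxygenated Krebs buffer containing the compounds, and the callosum side with Mg2+- and Ca2+-free Krebs. DC potentials are recorded via Ag/AgCl electrodes. Agonists for antagonism: NMDA 10 μM, AMPA 5 μM, kainic acid 10 μM. Dose–response curves come from single experiments, each repeated at least twice.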
With `CC(C)(C)c1onc(O)c1C(N)C(=O)O` (configuration not stated), the concentration giving a half-maximal response (EC50) entry is on record as “Antagonist”.

The species named for a further assay is Rattus norvegicus. Put plainly: Effective concentration in vitro as electropharmacological activity in the rat cortical wedge preparation. In kind it is functional.
Details: not given
The procedure, abridged:
as §2
The molecule `NC1(C(=O)O)CCCCc2onc(O)c21` (configuration not stated) had an EC50 of 2500 µM.
In turn, `NC(Cc1c(O)noc1CO)C(=O)O` (configuration not stated) displayed a 50% effective concentration (EC50) of 110 µM.
On the same count and under the same terms, then `CNC(C(=O)O)c1c(C)o[nH]c1=O` (configuration not stated), with 70 µM; and `Cc1o[nH]c(=O)c1C(N)C(=O)O` (configuration not stated), with 4.3 µM; and `O=C(O)c1cccnc1C(=O)O` [QUINOLINIC ACID], with 1500 µM.
On the same count and under the same terms, then `CSC(C(=O)O)c1c(O)noc1C` (configuration not stated), with over 5000 µM; and `CC(C)(C)c1onc(O)c1CC(N)C(=O)O` (configuration not stated), with 48 µM; and `NC(Cc1c(O)noc1CBr)C(=O)O` (configuration not stated), with 13 µM.
The molecule `NC(C(=O)O)c1c(O)noc1CO` (configuration not stated) returned an EC50 of 8 µM.
In the case of `COC(C(=O)O)c1c(O)noc1C` (configuration not stated), the EC50 is over 5000 µM.

In the next assay the target is Glutamate NMDA receptor. Nature of the assay: Stimulation of [3H]-MK-801 binding to EAA receptor sites in rat cortical membranes.
Details: not given
`CC(C)(C)c1onc(O)c1C(N)C(=O)O` (configuration not stated) showed an EC50 of over 100 µM.
For the molecule `NC1(C(=O)O)CCCCc2onc(O)c21` (configuration not stated), the EC50 was over 100 µM.
`NC(Cc1c(O)noc1CO)C(=O)O` (configuration not stated): the EC50 is over 100 µM.
In the case of `CNC(C(=O)O)c1c(C)o[nH]c1=O` (configuration not stated), the EC50 turned out to be 50 µM.
Consider `Cc1o[nH]c(=O)c1C(N)C(=O)O` (configuration not stated), for which the EC50 stood at 0.45 µM.
In turn, `CSC(C(=O)O)c1c(O)noc1C` (configuration not stated) came in with an EC50 of over 100 µM.
The molecule `CC(C)(C)c1onc(O)c1CC(N)C(=O)O` (configuration not stated) showed an EC50 of over 100 µM.
`NC(Cc1c(O)noc1CBr)C(=O)O` (configuration not stated) registered a concentration giving a half-maximal response (EC50) of over 100 µM.
The molecule `NC(C(=O)O)c1c(O)noc1CO` (configuration not stated) yielded an EC50 of 5 µM.
For `COC(C(=O)O)c1c(O)noc1C` (configuration not stated), the EC50 is over 100 µM.
